Experimental data reported in ChEMBL document CHEMBL5030505, “Assessment of NR4A Ligands That Directly Bind and Modulate the Orphan Nuclear Receptor Nurr1” (J Med Chem, 2020).
Active and inactive are the calls of the source. The calls are words filed in the database; no cut-off is given here.

Experiments:
Format in all cases: cell-based
[1] = target: Nuclear receptor subfamily 4 group A member 2 (Homo sapiens) (UniProt P43354); test: Modulation of full length human Nurr1 expressed in SKNBE(2) cells co-transfected with luciferase reporter plasmid harboring NurRE response element assessed as increase in luciferase activity at 1.56 to 6.25 uM incubated for 18 by luciferase reporter gene assay; settings: SKNBE2, filed as modulator, dose 1.56-6.25 µM, time 18.0 hrs
Sequence of Nuclear receptor subfamily 4 group A member 2 (Homo sapiens) (P43354 whole entry, the tested form may be a part): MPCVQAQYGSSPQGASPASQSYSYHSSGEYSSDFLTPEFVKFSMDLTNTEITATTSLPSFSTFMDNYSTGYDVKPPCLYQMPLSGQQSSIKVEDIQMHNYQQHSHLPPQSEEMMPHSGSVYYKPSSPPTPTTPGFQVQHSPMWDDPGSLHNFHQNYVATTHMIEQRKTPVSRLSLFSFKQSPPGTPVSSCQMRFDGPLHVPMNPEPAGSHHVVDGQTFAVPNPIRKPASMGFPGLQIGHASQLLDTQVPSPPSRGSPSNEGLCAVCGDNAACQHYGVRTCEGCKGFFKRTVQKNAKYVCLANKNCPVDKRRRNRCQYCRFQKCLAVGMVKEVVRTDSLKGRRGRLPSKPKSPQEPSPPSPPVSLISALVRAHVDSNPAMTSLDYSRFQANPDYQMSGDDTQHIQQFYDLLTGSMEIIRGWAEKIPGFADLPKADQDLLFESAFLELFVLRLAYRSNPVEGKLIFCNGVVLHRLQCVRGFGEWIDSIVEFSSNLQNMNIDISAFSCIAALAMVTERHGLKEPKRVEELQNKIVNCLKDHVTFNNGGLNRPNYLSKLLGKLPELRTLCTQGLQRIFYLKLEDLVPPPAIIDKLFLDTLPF
Procedure, shortened: (§1)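 Cells transfected (Lipofectamine 2000, 18 h) with full-length Nurr1 expression plasmid (2 μg) and 3xNBRE- or 3xNurRE-luciferase reporter (6 μg), no internal control normalisation; replated 10,000 cells/well, 4 h; ligand or vehicle in quadruplicate for 18 h; Britelite Plus luminescence as fold change over vehicle. Mean ± s.e.m. (n=4); one-way ANOVA versus vehicle.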

[2] = target: Nuclear receptor subfamily 4 group A member 2 (Homo sapiens) (UniProt P43354); test: Modulation of full length human Nurr1 expressed in SKNBE(2) cells co-transfected with luciferase reporter plasmid harboring NurRE response element assessed as decrease in luciferase activity at 1.56 to 6.25 uM incubated for 18 by luciferase reporter gene assay; settings: SKNBE2, filed as modulator, dose 1.56-6.25 µM, time 18.0 hrs; procedure, shortened: as §1
[3] = target: Nuclear receptor subfamily 4 group A member 2 (Homo sapiens) (UniProt P43354); test: Modulation of full length human Nurr1 expressed in HEK293T cells co-transfected with luciferase reporter plasmid harboring NurRE response element assessed as increase in luciferase activity at 1.56 to 6.25 uM incubated for 18 by luciferase reporter gene assay; settings: filed as modulator, dose 1.56-6.25 µM, time 18.0 hrs; procedure, shortened: as §1
[4] = system: HEK-293T; test: Cytotoxicity against human HEK293T cells assessed as reduction in cell viability at 1.56 to 6.25 microM incubated for 18 hrs by Cell titer-glo assay; settings: dose 1.56-6.25 µM
Procedure, shortened: (§2)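 Cells seeded 1.5 million per 10-cm dish; next day replated at 10,000 cells/well in 384-well format, 4 h, then ligand or vehicle (water, ethanol or DMSO by ligand) added in quadruplicate for 18 h; viability read by CellTiter-Glo luminescence. Mean ± s.e.m. (n=4), generally 2 independent experiments; one-way ANOVA versus vehicle.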

[5] = system: SK-N-BE(2); test: Cytotoxicity against human SKNBE(2) cells assessed as reduction in cell viability at 1.56 to 6.25 microM incubated for 18 hrs by Cell titer-glo assay; settings: dose 1.56-6.25 µM; procedure, shortened: as §2
[6] = target: Nuclear receptor subfamily 4 group A member 2 (Homo sapiens) (UniProt P43354); test: Modulation of full length human Nurr1 expressed in PC12 cells co-transfected with RXRalpha and luciferase reporter plasmid harboring NurRE response element assessed as increase in luciferase activity at 1.56 to 6.25 uM incubated for 18 by luciferase reporter gene assay; settings: PC-12, filed as modulator, dose 1.56-6.25 µM, time 18.0 hrs
[7] = target: Nuclear receptor subfamily 4 group A member 2 (Homo sapiens) (UniProt P43354); test: Modulation of full length human Nurr1 expressed in SKNBE(2) cells co-transfected with RXRalpha and luciferase reporter plasmid harboring NurRE response element assessed as decrease in luciferase activity at 1.56 to 6.25 uM incubated for 18 by luciferase reporter gene assay; settings: SKNBE2, filed as modulator, dose 1.56-6.25 µM, time 18.0 hrs
[8] = system: SKNBE2; test: Modulation of Gal4-fused VP16 expressed in SKNBE(2) cells co-transfected with UAS repoter gene assessed as decrease in luciferase activity at 125 uM incubated for 18 hrs by luciferase reporter gene assay; settings: Human alphaherpesvirus 2, filed as modulator
Procedure, shortened: (§3)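 Cells in 10-cm dishes were transfected with Gal4-VP16 expression plasmid (2 μg) plus 5xUAS-luciferase reporter (2 μg) for 18 h. They were replated at 10,000 cells/well for 4 h, then given ligand or vehicle (water, ethanol or DMSO) in quadruplicate for 18 h. Luciferase was read with Britelite Plus. Fold change is versus vehicle-treated cells, with one-way ANOVA versus vehicle.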

[9] = target: Nuclear receptor subfamily 4 group A member 2 (Homo sapiens) (UniProt P43354); test: Modulation of full length human Nurr1 expressed in PC12 cells co-transfected with RXRalpha and luciferase reporter plasmid harboring NBRE response element assessed as decrease in luciferase activity at 1.95 to 125 uM incubated for 18 hrs by luciferase reporter gene assay; settings: PC-12, filed as modulator, dose 1.95-125 µM
Procedure, shortened: (§4)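 Full-length Nurr1 plasmid, alone (2 μg) or 1 μg plus full-length RXRα (1 μg), cotransfected with 3xNBRE- or 3xNurRE-luciferase reporter (6 μg) using Lipofectamine 2000, 18 h. Cells replated at 10,000/well for 4 h. Four ligand concentrations, or vehicle (water, ethanol or DMSO), added in quadruplicate for 18 h. Luciferase read. Fold change vs vehicle, mean ± s.e.m., one-way ANOVA vs vehicle.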

[10] = target: Nuclear receptor subfamily 4 group A member 2 (Homo sapiens) (UniProt P43354); test: Modulation of full length human Nurr1 expressed in PC12 cells co-transfected with luciferase reporter plasmid harboring NurRE response element assessed as decrease in luciferase activity at 1.95 to 125 uM incubated for 18 hrs by luciferase reporter gene assay; settings: PC-12, filed as modulator, dose 1.95-125 µM
Procedure, shortened: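 Here PC12 cells (FK-12 medium, 15% horse serum, 2.5% FBS, 37°C, 5% CO2) received full-length Nurr1 (2 μg) without RXRα, plus 3xNBRE- or 3xNurRE-luciferase reporter (6 μg), for 18 h. Cells were replated at 10,000/well for 4 h, then treated with ligand or vehicle in quadruplicate for 18 h. Luciferase luminescence was normalized to vehicle-treated cells. Results are mean ± s.e.m. (n=4) from 2 independent experiments, with one-way ANOVA against vehicle.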

[11] = target: Nuclear receptor subfamily 4 group A member 2 (Homo sapiens) (UniProt P43354); test: Modulation of full length human Nurr1 expressed in HEK293T cells co-transfected with RXRalpha and luciferase reporter plasmid harboring NBRE response element assessed as decrease in luciferase activity at 1.95 to 125 uM incubated for 18 hrs by luciferase reporter gene assay; settings: filed as modulator, dose 1.95-125 µM; procedure, shortened: as §4
[12] = target: Nuclear receptor subfamily 4 group A member 2 (Homo sapiens) (UniProt P43354); test: Modulation of full length human Nurr1 expressed in SK-N-BE(2) cells co-transfected with luciferase reporter plasmid harboring NBRE response element assessed as increase in luciferase activity at 1.95 to 125 uM incubated for 18 hrs by luciferase reporter gene assay; settings: SKNBE2, filed as modulator, dose 1.95-125 µM
Procedure, shortened: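 Transfection of SK-N-BE(2)-C cells (1:1 EMEM/F12, 10% FBS, 37°C, 5% CO2) used full-length Nurr1 alone (2 μg, no RXRα) with 3xNBRE- or 3xNurRE-luciferase reporter (6 μg) for 18 h. Cells were replated at 10,000/well for 4 h, then exposed to ligand or vehicle in quadruplicate for 18 h. Luminescence was expressed as fold over vehicle, as mean ± s.e.m. (n=4) from 2 independent experiments, one-way ANOVA against vehicle.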

[13] = target: Nuclear receptor subfamily 4 group A member 2 (Homo sapiens) (UniProt P43354); test: Modulation of full length human Nurr1 expressed in HEK293T cells co-transfected with luciferase reporter plasmid harboring NurRE response element assessed as decrease in luciferase activity at 1.95 to 125 uM incubated for 18 hrs by luciferase reporter gene assay; settings: filed as modulator, dose 1.95-125 µM; procedure, shortened: as §4
[14] = system: SK-N-BE(2); test: Cytotoxicity against human SKNBE2 cells assessed as reduction in cell viability at 125 uM incubated for 18 hrs by Cell Titer Glo assay
Procedure, shortened: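 Cells seeded at 1.5 million per 10-cm dish. Next day they were replated at 10,000 cells/well and rested 4 h. Ligand or vehicle (water, ethanol or DMSO, by ligand) was added in dose-response format in quadruplicate. After 18 h, viability was read by CellTiter-Glo luminescence. Data are mean ± s.e.m., generally representative of 2 independent experiments. One-way ANOVA versus vehicle.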

[15] = system: PC-12; test: Modulation of Gal4-fused VP16 expressed in PC12 cells co-transfected with UAS repoter gene assessed as decrease in luciferase activity at 5 to 100 uM incubated for 18 hrs by luciferase reporter gene assay; settings: Human alphaherpesvirus 2, filed as modulator, dose 5-100 µM; procedure, shortened: as §3

Structure (SMILES) | Activity [1] | Activity [2] | Activity [3] | Activity [4] | Activity [5] | Activity [6] | Activity [7] | Activity [8] | Activity [9] | Activity [10] | Activity [11] | Activity [12] | Activity [13] | Activity [14] | Activity [15]
CC1=C(O)C(=O)C=C2C1=CC=C1[C@@]2(C)CC[C@@]2(C)[C@@H]3C[C@](C)(C(=O)O)CC[C@]3(C)CC[C@]12C [CELASTROL] | Active | Active | Active | Toxic | Toxic | Active | Active | – | – | – | – | – | – | – | –
CCN(CC)Cc1cc(Nc2ccnc3cc(Cl)ccc23)ccc1O [AMODIAQUINE] | – | – | – | – | – | – | – | Active | Active | Active | Active | Active | Active | Non-Toxic | –
CCN(CC)CCCC(C)Nc1ccnc2cc(Cl)ccc12 (configuration not stated) [CHLOROQUINE] | – | – | – | – | – | – | – | Active | Active | Active | Active | Active | Active | Non-Toxic | –
CCCCCCCC(=O)c1c(O)cc(O)cc1CC(=O)OCC [CYTOSPORONE B] | – | – | – | – | – | – | – | – | – | – | – | – | – | – | Active
